We go through 10 compounds from ChEMBL document CHEMBL4665625, “New pyrido[3,4-g]quinazoline derivatives as CLK1 and DYRK1A inhibitors: synthesis, biological evaluation and binding mode analysis” (Eur J Med Chem, 2019).

Data set [1] deals with T1, Cyclin-dependent kinase 5/CDK5 activator 1 (Homo sapiens) (UniProt Q00535+Q15078). The data set is described as follows: Inhibition of recombinant human CDK5/p25 expressed in bacteria assessed as residual activity at 10 uM using histone H1 as substrate in presence of [gamma-33P]ATP relative to control. Put shortly: (§1)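 Human recombinant CDK5/p25 (bacterially expressed) assayed with 0.8 μg/μl histone H1 as substrate and 15 μM [γ-33P]ATP. Residual activity versus DMSO controls, triplicate.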

The target of data set [2] is T1, Cyclin-dependent kinase 5/CDK5 activator 1 (Homo sapiens). As to the kind of experiment: Inhibition of recombinant human CDK5/p25 expressed in bacteria assessed as residual activity at 1 uM using histone H1 as substrate in presence of [gamma-33P]ATP relative to control. An outline of the steps:
as §1

Data set [3] has as its target Dual specificity protein kinase CLK1 (Mus musculus) (UniProt P22518). The data set is described as follows: Inhibition of recombinant mouse CLK1 expressed in bacteria assessed as residual activity at 10 uM using GRSRSRSRSRSR as substrate in presence of [gamma-33P]ATP relative to control.
For data set [4] the target is unchanged. As to the kind of experiment: Inhibition of recombinant mouse CLK1 expressed in bacteria assessed as residual activity at 1 uM using GRSRSRSRSRSR as substrate in presence of [gamma-33P]ATP relative to control.
Data set [5] deals with Dual specificity tyrosine-phosphorylation-regulated kinase 1A (Rattus norvegicus) (UniProt Q63470). As to the kind of experiment: Inhibition of rat DYRK1A kinase domain (1 to 499 residues) expressed in bacteria assessed as residual activity at 10 uM using KKISGRLSPIMTEQ as substrate in presence of [gamma-33P]ATP relative to control. Put shortly: (§2)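 Buffer: 10 mM MgCl2, 1 mM EGTA, 1 mM DTT, 25 mM Tris-HCl pH 7.5, 50 μg/ml heparin, 0.15 mg/ml BSA.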

Data set [6] shares this target. The data set is described as follows: Inhibition of rat DYRK1A kinase domain (1 to 499 residues) expressed in bacteria assessed as residual activity at 1 uM using KKISGRLSPIMTEQ as substrate in presence of [gamma-33P]ATP relative to control. An outline of the steps: as §2
The species entered for data set [7] is Sus scrofa domesticus. As to the kind of experiment: Inhibition of porcine brain CK1delta/epsilon assessed as residual activity at 10 uM using RRKHAAIGSpAYSITA as substrate in presence of [gamma-33P]ATP relative to control. The class given is tissue-based.
Data set [8] is filed under the species Sus scrofa domesticus. As to the kind of experiment: Inhibition of porcine brain CK1delta/epsilon assessed as residual activity at 1 uM using RRKHAAIGSpAYSITA as substrate in presence of [gamma-33P]ATP relative to control. It is filed as tissue-based.
The target of data set [9] is T2, Glycogen synthase kinase-3 (Sus scrofa) (UniProt B2LUN4+I6LNT8). The data set is described as follows: Inhibition of porcine brain GSK-3alpha/beta assessed as residual activity at 10 uM using YRRAAVPPSPSLSRHSSPHQSpEDEEE as substrate in presence of [gamma-33P]ATP relative to control. The conditions noted are these: Sus scrofa domesticus. The class given is tissue-based.

Data set [10] addresses T2, Glycogen synthase kinase-3 (Sus scrofa). The data set is described as follows: Inhibition of porcine brain GSK-3alpha/beta assessed as residual activity at 1 uM using YRRAAVPPSPSLSRHSSPHQSpEDEEE as substrate in presence of [gamma-33P]ATP relative to control. The conditions noted are these: Sus scrofa domesticus. It is filed as tissue-based. An outline of the steps: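 Affinity-purified porcine brain GSK-3α/β with 0.01 µg/µl GS-1 peptide (phosphoserine-primed) as substrate and 15 µM [γ-33P]ATP. Buffer was 25 mM Tris-HCl pH 7.5, 10 mM MgCl2, 1 mM EGTA, 1 mM DTT, 50 µg/ml heparin and 0.15 mg/ml BSA. Radioactive incorporation was compared with DMSO-dilution controls, in triplicate.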

Data set [11] has as its target Dual specificity protein kinase CLK1 (Mus musculus, UniProt P22518). As to the kind of experiment: Inhibition of recombinant mouse CLK1 expressed in bacteria using GRSRSRSRSRSR as substrate in presence of [gamma-33P]ATP.
Data set [12] can be described thus: Antiproliferative activity against hTERT-RPE1 cells assessed as cell viability at 2 uM after 48 hrs by CellTiter96 AQueous assay relative to control. As to conditions: human, read-out: Activity. The class given is cell-based, TERT-RPE1. Put shortly: (§3)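 Cells grown in McCoy's 5a (HCT116), DMEM (SH-SY5Y, MDA-MB231, U-2 OS) or DMEM:F12 (hTERT-RPE1), each with 10% fetal calf serum, 2 mM L-glutamine, penicillin/streptomycin. Exposed to compound at 2 μM for 48 h; viability read by CellTiter96 AQueous per manufacturer, as % of DMSO-treated cells. Triplicate, mean ± SD; staurosporine as positive control.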

The subject of a further data set is HCT-116. As to the kind of experiment: Antiproliferative activity against human HCT116 cells assessed as cell viability at 2 uM after 48 hrs by CellTiter96 AQueous assay relative to control. The conditions noted are these: read-out: Activity. It is filed as functional. Put shortly: as §3
The next data set has as its system MDA-MB-231. The data set is described as follows: Antiproliferative activity against human MDA-MB-231 cells assessed as cell viability at 2 uM after 48 hrs by CellTiter96 AQueous assay relative to control. The class given is functional. As to conditions: read-out: Activity. Put shortly:
as §3

A further data set deals with SH-SY5Y. As to the kind of experiment: Antiproliferative activity against human SH-SY5Y cells assessed as cell viability at 2 uM after 48 hrs by CellTiter96 AQueous assay relative to control. The class given is functional. As to conditions: read-out: Activity. An outline of the steps: as §3
A further data set concerns U2OS. As to the kind of experiment: Antiproliferative activity against human U2OS cells assessed as cell viability at 2 uM after 48 hrs by CellTiter96 AQueous assay relative to control. The class given is functional. The conditions noted are these: read-out: Activity. Put shortly:
as §3

The target of data set [13] is Dual specificity tyrosine-phosphorylation-regulated kinase 1A (Rattus norvegicus, UniProt Q63470). The data set is described as follows: Inhibition of rat DYRK1A kinase domain (1 to 499 residues) expressed in bacteria using KKISGRLSPIMTEQ as substrate in presence of [gamma-33P]ATP. Put shortly: as §2

One may read the IC50 as the concentration that gives 50% inhibition.

T1 sequence (Q00535 whole entry): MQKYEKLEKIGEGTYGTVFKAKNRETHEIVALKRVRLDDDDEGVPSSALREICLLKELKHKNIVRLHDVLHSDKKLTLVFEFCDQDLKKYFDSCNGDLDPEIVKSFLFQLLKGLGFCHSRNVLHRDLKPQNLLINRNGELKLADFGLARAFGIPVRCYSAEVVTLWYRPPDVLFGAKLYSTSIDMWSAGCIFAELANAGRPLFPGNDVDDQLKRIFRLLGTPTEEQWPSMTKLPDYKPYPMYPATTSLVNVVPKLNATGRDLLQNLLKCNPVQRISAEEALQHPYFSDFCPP
T1 sequence (Q15078 99-307 partner limits assumed): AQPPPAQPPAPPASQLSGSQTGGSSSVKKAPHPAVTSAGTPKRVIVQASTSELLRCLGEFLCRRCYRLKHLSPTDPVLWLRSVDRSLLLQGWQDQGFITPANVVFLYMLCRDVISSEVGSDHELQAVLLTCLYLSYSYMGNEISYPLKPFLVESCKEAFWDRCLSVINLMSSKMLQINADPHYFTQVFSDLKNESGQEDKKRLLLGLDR
Dual specificity protein kinase CLK1 (Mus musculus), sequence (P22518 whole entry, looked up): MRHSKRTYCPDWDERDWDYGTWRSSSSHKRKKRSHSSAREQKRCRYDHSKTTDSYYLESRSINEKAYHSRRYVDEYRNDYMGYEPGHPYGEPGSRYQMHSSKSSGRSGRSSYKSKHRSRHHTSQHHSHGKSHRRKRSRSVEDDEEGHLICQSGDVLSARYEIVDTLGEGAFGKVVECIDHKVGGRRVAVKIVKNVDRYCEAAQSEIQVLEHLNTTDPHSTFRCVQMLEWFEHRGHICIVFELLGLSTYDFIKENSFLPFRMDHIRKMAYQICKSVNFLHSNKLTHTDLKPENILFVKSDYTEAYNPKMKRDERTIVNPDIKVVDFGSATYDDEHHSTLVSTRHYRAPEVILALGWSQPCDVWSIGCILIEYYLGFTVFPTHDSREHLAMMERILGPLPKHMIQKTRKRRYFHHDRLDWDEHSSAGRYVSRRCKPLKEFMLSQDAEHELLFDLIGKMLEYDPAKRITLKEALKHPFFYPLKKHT
Dual specificity protein kinase CLK1, sequence (P22518 whole entry): as the sequence (P22518 whole entry, looked up) above

Turning to `O=[N+]([O-])c1c2ccncc2cc2cnc(NCCCN3CCCCC3)nc12`, the Activity in data set [1] came to 53%; in data set [2] it was 100%; in data set [3], 7%; in data set [4], 16%; in [5] it was 6%; in data set [6], 56%. For the same compound, the Activity in the data set listed under Sus scrofa domesticus [7] stood at 34%; in the data set listed under Sus scrofa domesticus [8], 100%; in data set [9], 24%; in [10], 76%. In [11], the IC50 is 125 nM.

Take `CN1CCN(CCCNc2ncc3cc4cnccc4c([N+](=O)[O-])c3n2)CC1`: the Activity in data set [1] is 48%; in data set [2], 100%; in data set [3], 8%; in data set [4] it was 22%; in data set [5], 3%; in data set [6], 54%. For the same compound, the Activity in the data set filed under Sus scrofa domesticus [7] is 32%; in the data set listed under Sus scrofa domesticus [8], 92%; in data set [9] it was 2%; in [10], 59%. Further, the IC50 in [11] is 133 nM. In [12], the viability at 48 h, 2 µM worked out at 25.8%. Further, the viability at 2 µM was 9.7% with HCT-116, 11.7% in the data set with MDA-MB-231, 36% with SH-SY5Y and 2.5% in the data set with U2OS.

`CNc1ncc2cc3cnccc3c([N+](=O)[O-])c2n1`: the Activity stood at 38% in [1]; 73% in [2]; 2% in [3]; 5% in [4]; 13% in data set [5]; 39% in data set [6]. In addition, the Activity in the data set listed under Sus scrofa domesticus [7] was 45%; in the data set filed under Sus scrofa domesticus [8], 98%; in data set [9] it was 51%; in data set [10], 70%. For the same compound, in [11], the IC50 was determined as 18 nM. The viability at 48 h, 2 µM in data set [12] was 36%. Moreover, the viability at 2 µM came out at 22% in the data set on HCT-116, 41% with MDA-MB-231, 52% in the data set with SH-SY5Y and 19.5% in the data set on U2OS.

Consider `CN(C)CCNc1ncc2cc3cnccc3c([N+](=O)[O-])c2n1`, for which the Activity turned out to be 52% in data set [1]; 100% in data set [2]; 5% in data set [3]; 22% in data set [4]; 17% in [5]; 89% in [6]. The Activity in the data set listed under Sus scrofa domesticus [7] was found to be 36%; in the data set listed under Sus scrofa domesticus [8] it was 100%; in [9], 21%; in data set [10], 70%. Moreover, the concentration for half-maximal inhibition (IC50) in [11] was determined as 62 nM. In addition, in data set [12], the viability at 48 h, 2 µM was found to be 29.2%. The viability at 2 µM in the data set on HCT-116 stood at 13.3%; in the data set with MDA-MB-231 it was 9.4%; in the data set with SH-SY5Y, 42.7%; with U2OS, 3.3%.

With `CCN(CC)CCCNc1ncc2cc3cnccc3c(N)c2n1`, the Activity was determined as 20% in [1]; 68% in data set [2]; 2% in [3]; 21% in [4]; 2% in data set [5]; 24% in [6]. Besides, the Activity in the data set filed under Sus scrofa domesticus [7] was found to be 45%; in the data set filed under Sus scrofa domesticus [8], 68%; in [9] it was 22%; in data set [10] it was 61%. Also, the results for the IC50 in data set [11] and in [13] were 160 nM and 80 nM, respectively.

On to `O=[N+]([O-])c1c2ccncc2cc2cnc(NCCCN3CCOCC3)nc12`, for which the Activity was determined as 60% in [1]; 100% in data set [2]; 3% in data set [3]; 14% in [4]; 10% in data set [5]; 68% in [6]. Moreover, the Activity came to 38% in the data set filed under Sus scrofa domesticus [7], 100% in the data set filed under Sus scrofa domesticus [8], 15% in data set [9] and 76% in [10]. Also, in data set [11], the IC50 turned out to be 120 nM. Also, in data set [12], the viability at 48 h, 2 µM worked out at 31%. Moreover, the viability at 2 µM was 16.8% in the data set with HCT-116, 39% in the data set with MDA-MB-231, 54% in the data set with SH-SY5Y and 27% in the data set on U2OS.

In the case of `CN(C)CCCNc1ncc2cc3cnccc3c(N)c2n1`, the Activity in [1] is 34%; in data set [2] it was 77%; in data set [3] it was 1%; in [4], 14%; in data set [5], 1%; in [6], 17%. Also, the Activity in the data set filed under Sus scrofa domesticus [7] is 61%; in the data set filed under Sus scrofa domesticus [8], 96%; in data set [9] it was 10%; in data set [10] it was 36%. Moreover, the half-maximal inhibitory concentration (IC50) in data set [11] and in data set [13] was 120 nM in each case. Also, in data set [12], the viability at 48 h, 2 µM turned out to be 0%. In addition, the viability at 2 µM in the data set with HCT-116 is 0%; in the data set with MDA-MB-231, 0.4%; in the data set with SH-SY5Y, 0%; in the data set with U2OS, 0%.

As to `CN[C@@H]1C[C@H]2O[C@@](C)([C@@H]1OC)n1c3ccccc3c3c4c(c5c6ccccc6n2c5c31)C(=O)NC4` [STAUROSPORINE], the viability at 48 h, 2 µM in data set [12] stood at 9.1%. For the same compound, the viability at 2 µM in the data set on HCT-116 was 27%; with MDA-MB-231, 3.9%; in the data set on SH-SY5Y, 9.4%; in the data set with U2OS, 0.4%.

`Nc1c2ccncc2cc2cnc(NCCCN3CCCC3)nc12`: the Activity in data set [1] was 44%; in data set [2] it was 86%; in data set [3] it was 4%; in [4] it was 26%; in data set [5], 1%; in data set [6], 25%. The Activity in the data set filed under Sus scrofa domesticus [7] is 23%; in the data set filed under Sus scrofa domesticus [8], 69%; in data set [9], 23%; in [10] it was 50%. Moreover, the half-maximal inhibitory concentration (IC50) in [13] was found to be 90 nM. The viability at 48 h, 2 µM in [12] turned out to be 52%. Moreover, the viability at 2 µM in the data set on HCT-116 stood at 21%; in the data set on MDA-MB-231 it was 22%; in the data set on SH-SY5Y, 92.2%; with U2OS it was 33%.

Take `CN1CCN(CCNc2ncc3cc4cnccc4c(N)c3n2)CC1`: the Activity was determined as 55% in data set [1]; 88% in [2]; 4% in data set [3]; 21% in data set [4]; 2% in data set [5]; 19% in data set [6]. Moreover, the Activity in the data set filed under Sus scrofa domesticus [7] is 70%; in the data set listed under Sus scrofa domesticus [8], 100%; in data set [9], 22%; in data set [10], 44%. The half-inhibitory concentration (IC50) is 210 nM in data set [11] and 120 nM in data set [13]. Besides, the viability at 48 h, 2 µM in data set [12] worked out at 19.4%. Also, the viability at 2 µM in the data set on HCT-116 amounted to 6.1%; in the data set with MDA-MB-231, 21.7%; in the data set on SH-SY5Y it was 62%; with U2OS it was 13%.
